From ChEMBL document CHEMBL1131615, “Synthesis and tyrosine kinase inhibitory activity of a series of 2-amino-8H-pyrido[2,3-d]pyrimidines: identification of potent, selective platelet-derived growth factor receptor tyrosine kinase inhibitors” (J Med Chem, 1998)

Columns and labels:
[1] = molecular target: Platelet-derived growth factor receptor (Mus musculus, UniProt P05622+P26618); test: Inhibition against of platelet-derived growth factor receptor (PDGFr)
[2] = molecular target: Fibroblast growth factor receptor (Mus musculus, UniProt P21803+Q03142+P16092+Q61851); test: Inhibition of mouse fibroblast growth factor receptor tyrosine kinase (FGFr); type: protein assay
[3] = molecular target: Proto-oncogene tyrosine-protein kinase Src (Mus musculus, UniProt P05480); test: Inhibition of mouse c-Src tyrosine kinase
Proto-oncogene tyrosine-protein kinase Src, sequence (P05480 2-535 limits assumed): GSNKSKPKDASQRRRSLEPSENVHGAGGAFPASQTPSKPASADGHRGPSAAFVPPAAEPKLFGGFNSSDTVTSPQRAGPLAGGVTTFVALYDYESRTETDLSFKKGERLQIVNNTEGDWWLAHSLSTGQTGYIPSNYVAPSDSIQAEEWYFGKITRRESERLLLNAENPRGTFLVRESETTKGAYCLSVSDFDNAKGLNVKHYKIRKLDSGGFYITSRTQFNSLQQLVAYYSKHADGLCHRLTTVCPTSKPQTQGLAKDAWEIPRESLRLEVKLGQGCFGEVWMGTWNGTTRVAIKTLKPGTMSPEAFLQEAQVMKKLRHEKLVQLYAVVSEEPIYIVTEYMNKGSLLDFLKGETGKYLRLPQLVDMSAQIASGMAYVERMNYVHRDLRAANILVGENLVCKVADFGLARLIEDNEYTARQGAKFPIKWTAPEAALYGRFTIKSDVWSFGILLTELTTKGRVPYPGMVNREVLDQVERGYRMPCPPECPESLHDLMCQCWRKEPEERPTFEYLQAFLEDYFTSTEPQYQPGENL

[4] = molecular target: T1, Platelet-derived growth factor receptor (PDGFr) (Rattus norvegicus, UniProt P20786+Q05030); test: Inhibition of PDGF-stimulated Platelet-derived growth factor receptor autophosphorylation in C6 rat glioma cells after 2 hr; type: cell-based
[5] = molecular target: T1, Platelet-derived growth factor receptor (PDGFr); test: Inhibition of PDGF-stimulated Platelet-derived growth factor receptor autophosphorylation in rat aortic vascular smooth muscle cells (RAVSMCs) after 2 hr
[6] = Compound was tested for apparent terminal phase elimination half life in three male Wistar rats at a single 5 mg/kg oral gavage dose; type: ADME, organism-based; set-up: dose 5 mg/kg, route oral; settings: rat, in vivo
In short: (§1)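 Single 5 mg/kg oral gavage dose given to three male Wistar rats, in 17% PEG 400/83% methylcellulose (0.5%). Heparinized plasma was taken by jugular vein cannula from 0 to 48 h; lower limit of quantitation was 10 ng/mL. Noncompartmental analysis: t1/2 = 0.693/λz (log-linear terminal regression); AUC by trapezoidal rule, extrapolated to infinity.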

DU-145 [7] = test: Delay between treated (T) and control (C) DU-145 cell tumors reaching 750 mg at 48 mg/kg peroral dose, days 16-20,23-27,30-34 administration; type: functional; settings: route oral
In short: (§2)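 Nude mice (18-22 g), randomized, implanted sc in the right axilla on day 0 with tumor fragments maintained by serial passage in nude mice. Tumors were C6 rat glioma, NIH 3T3 transfected with human PDGF ββ, or DU-145 prostate. At least 6 mice per group, 12 controls. Oral dosing by average cage weight on the stated days.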

C6 [8] = test: Inhibition of rat C6 glioma cell proliferation in sulforhodamine B assay; type: functional, cell-based
In short: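 C6 rat glioma cells cultured 4 days with a range of compound concentrations; growth read by sulforhodamine B staining, giving IC50.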

DU-145 [9] = test: Net reduction in DU-145 cell tumor burden after 48 mg/kg peroral dose, days 16-20,23-27,30-34 administration; type: functional; settings: route oral
In short: (§3)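 Tumor lines (C6 rat glioma; NIH 3T3 fibroblasts transfected with human PDGF-ββ; DU-145 prostatic adenocarcinoma) were kept by serial passage in nude mice. Randomized nude mice weighing 18-22 g received sc tumor fragments in the right axilla on day 0, with at least 6 per treated group and 12 controls. Oral dosing was based on average cage weight. Net cell kill is given as log10.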

C6 [10] = test: Ratio of treated/control C6 glioma cell tumor mass at 40 mg/kg peroral dose, days 1-15 administration; type: functional; settings: route oral
In short: (§4)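 Nude mouse sc axillary tumor-fragment xenografts implanted on day 0 (6-8 treated, 12 controls), with oral dosing on the stated schedule. T/C = median treated tumor mass / median control tumor mass × 100%, on the last therapy day.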

Rattus norvegicus [11] = test: Compound was tested for area under concentration -time curve from time 0 to time of last detectable concentration in three male Wistar rats at a single 5 mg/kg oral gavage dose; type: ADME, organism-based; set-up: dose 5 mg/kg, route oral; settings: in vivo; in short: as §1
[12] = Compound was tested for time to reach Cmax in three male Wistar rats at a single 5 mg/kg oral gavage dose.; type: ADME, organism-based; set-up: dose 5 mg/kg, route oral; settings: rat, in vivo; in short: as §1
C6 [13] = test: Net reduction in C6 glioma cell tumor burden after 40 mg/kg peroral dose, days 1-15 administration; type: functional; settings: route oral; in short: as §3
C6 [14] = test: Delay between treated (T) and control (C) C6 glioma cell tumors reaching 750 mg at 40 mg/kg peroral dose, days 1-15 administration; type: functional; settings: route oral; in short: as §2
Mus musculus [15] = test: Net reduction in PDGF-transfected cell tumor burden after 20 mg/kg peroral dose, days 1-15 administration; type: functional; settings: route oral; in short: as §3
DU-145 [16] = test: Weight change after 48 mg/kg peroral dose, days 16-20,23-27,30-34 treatment of DU-145 cell tumor
C6 [17] = test: C6 glioma 3-day proliferation followed by soft agar growth without treatment; type: functional, cell-based; settings: Rattus norvegicus, C6, 72 h
In short: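 C6 rat glioma cells exposed to a range of compound concentrations for 3 days in culture, then cloned in soft agar with drug removed. IC50 derived.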

Mus musculus [18] = test: Delay between treated (T) and control (C) PDGF-transfected cell tumors reaching 750 mg at 20 mg/kg peroral dose, days 1-15 administration; type: functional; settings: route oral; in short: as §2
Mus musculus [19] = test: Ratio of treated/control PDGF-transfected cell tumor mass at 20 mg/kg peroral dose, days 1-15 administration; type: functional; settings: route oral; in short: as §4
Mus musculus [20] = test: Weight change after 20 mg/kg peroral dose, days 1-15 treatment of PDGF-transfected cell tumor; type: functional, organism-based; set-up: dose 20 mg/kg; in short: as §2
C6 [21] = test: C6 glioma 3-day proliferation followed by soft agar growth with continuous treatment; type: functional, cell-based; settings: Rattus norvegicus, C6, 72 h
In short: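 C6 rat glioma cells exposed to a range of compound concentrations for 3 days in culture, then cloned in soft agar with drug kept present throughout colony growth. IC50 derived.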

Rattus norvegicus [22] = test: Compound was tested for area under concentration -time curve from time 0 to time infinity in three male Wistar rats at a single 5 mg/kg oral gavage dose; type: ADME, organism-based; set-up: dose 5 mg/kg, route oral; settings: in vivo; in short: as §1
C6 [23] = test: Weight change after 40 mg/kg peroral dose, days 1-15 treatment of C6 glioma cell tumor; type: functional; settings: route oral; in short: as §2
[24] = Compound was tested for maximum observed concentration in three male Wistar rats at a single 5 mg/kg oral gavage dose; type: ADME, organism-based; set-up: dose 5 mg/kg, route oral; settings: rat, in vivo; in short: as §1
DU-145 [25] = test: Ratio of treated/control DU-145 cell tumor mass at 48 mg/kg peroral dose, days 16-20, 23-27, 30-34 administration; type: functional; settings: route oral; in short: as §4
Rattus norvegicus [26] = test: Compound was tested for area under concentration -time curve from time 0 to time infinity in three male Wistar rats at a single 5 mg/kg oral gavage dose.; type: ADME, organism-based; set-up: dose 5 mg/kg, route oral; settings: in vivo; in short: as §1

## CCCCn1c(=O)c(-c2c(Cl)cccc2Cl)cc2cnc(N)nc21
[1]
  IC50: 1200 nM
[2]
  IC50: 0.58 µM
[3]
  IC50: 330 nM

## Nc1ncc2cc(-c3c(Cl)cccc3Cl)c(=O)n(CCCOCc3ccccc3)c2n1
[1]
  IC50: 6800 nM
[2]
  IC50: 3.2 µM
[3]
  IC50: 1400 nM

## CCn1c(=O)c(-c2ccccc2)cc2cnc(Nc3ccccc3)nc21
[4]
  IC50: > 0.025 µM
[1]
  IC50: 180 nM
[2]
  IC50: 1.5 µM
[5]
  IC50: 0.0046 µM
[3]
  IC50: 1800 nM

## Cn1c(=O)c(-c2ccccc2)cc2cnc(Nc3ccccc3)nc21
[1]
  IC50: 290 nM
[2]
  IC50: 5 µM
[3]
  IC50: 2400 nM

## CCn1c(=O)c(-c2c(Cl)cccc2Cl)cc2cnc(N)nc21
[1]
  IC50: 980 nM
[3]
  IC50: 160 nM

## CC(C)Cn1c(=O)c(-c2c(Cl)cccc2Cl)cc2cnc(N)nc21
[1]
  IC50: 1600 nM
[2]
  IC50: 0.5 µM
[3]
  IC50: 890 nM

## CCN(CC)CCOc1ccc(Nc2ncc3cc(-c4ccsc4)c(=O)n(C)c3n2)cc1
[1]
  IC50: 54 nM
[2]
  IC50: 2.9 µM
[5]
  IC50: 0.054 µM
[3]
  IC50: 210 nM

## CCn1c(=O)c(-c2ccsc2)cc2cnc(Nc3ccccc3)nc21
[4]
  IC50: > 0.025 µM
[1]
  IC50: 410 nM
[2]
  IC50: > 50 µM
[3]
  IC50: 41000 nM

## Cn1c(=O)c(-c2cccs2)cc2cnc(Nc3ccccc3)nc21
[1]
  IC50: 950 nM
[2]
  IC50: > 50 µM
[3]
  IC50: > 50000 nM

## CCN(CC)CCOc1ccc(Nc2ncc3cc(-c4ccccc4)c(=O)n(C)c3n2)cc1
[1]
  IC50: 42 nM
[2]
  IC50: 0.35 µM
[3]
  IC50: 140 nM

## Nc1ncc2cc(-c3c(Cl)cccc3Cl)c(=O)n(Cc3ccccc3)c2n1
[1]
  IC50: 4200 nM
[2]
  IC50: 1.4 µM
[3]
  IC50: 160 nM

## COC(=O)Cn1c(=O)c(-c2c(Cl)cccc2Cl)cc2cnc(N)nc21
[1]
  IC50: 5000 nM
[2]
  IC50: 1.7 µM
[3]
  IC50: 340 nM

## CCN(CC)CCOc1ccc(Nc2ncc3cc(-c4ccccc4)c(=O)n(CC)c3n2)cc1
[6]
  half-life: 399 min
DU-145 [7]
  T-C: 11.4 days
C6 [8]
  IC50: 1.2 µM
DU-145 [9]
  Net log cell kill: -0.4
C6 [10]
  T/C: 0%
Rattus norvegicus [11]
  AUC: 525 ng·h/mL
[4]
  IC50: 0.003 µM
[12]
  Tmax: 2.67 h
C6 [13]
  Net log cell kill: -0.3
C6 [14]
  T-C: 9.6 days
[1]
  IC50: 31 nM
Mus musculus [15]
  Net log cell kill: -1.2
DU-145 [16]
  Weight change: Weight gain
[2]
  IC50: 0.088 µM
C6 [17]
  IC50: 0.15 µM
Mus musculus [18]
  T-C: 6.9 days
[3]
  IC50: 31 nM
Mus musculus [19]
  T/C: 1%
Mus musculus [20]
  Weight change: Weight gain
C6 [21]
  IC50: 120 nM
Rattus norvegicus [22]
  AUC: 828 ng·h/mL
C6 [23]
  Weight change: -0.7 g
[24]
  Cmax: 78.3 ng/mL
DU-145 [25]
  T/C: 40%

## Cn1c(=O)c(-c2ccsc2)cc2cnc(Nc3ccncc3)nc21
[1]
  IC50: 480 nM
[2]
  IC50: 22.6 µM
[3]
  IC50: 1700 nM

## CC(C)(C)OC(=O)Cn1c(=O)c(-c2c(Cl)cccc2Cl)cc2cnc(N)nc21
[1]
  IC50: 7200 nM
[2]
  IC50: 1.7 µM
[3]
  IC50: 560 nM

## Nc1ncc2cc(-c3c(Cl)cccc3Cl)c(=O)n(Cc3ccncc3)c2n1
[1]
  IC50: 1200 nM
[3]
  IC50: 630 nM

## CCCn1c(=O)c(-c2c(Cl)cccc2Cl)cc2cnc(N)nc21
[1]
  IC50: 1200 nM
[2]
  IC50: 0.51 µM
[3]
  IC50: 630 nM

## CCn1c(=O)c(-c2ccccc2)cc2cnc(Nc3ccncc3)nc21
[6]
  half-life: 223 min
C6 [8]
  IC50: 7.2 µM
Rattus norvegicus [26]
  AUC: 5240 ng·h/mL
Rattus norvegicus [11]
  AUC: 4760 ng·h/mL
[4]
  IC50: 0.058 µM
[12]
  Tmax: 1.5 h
[1]
  IC50: 74 nM
[2]
  IC50: 1.1 µM
C6 [17]
  IC50: 13.2 µM
[3]
  IC50: 410 nM
C6 [21]
  IC50: 4900 nM
[24]
  Cmax: 730 ng/mL

## CCN(CC)CCOc1ccc(Nc2ncc3cc(-c4c(Cl)cccc4Cl)c(=O)n(CC)c3n2)cc1
[1]
  IC50: 150 nM
[2]
  IC50: 0.03 µM
[3]
  IC50: 17 nM

## Cn1c(=O)c(-c2ccsc2)cc2cnc(N)nc21
[1]
  IC50: 24400 nM
[2]
  IC50: > 50 µM
[3]
  IC50: > 50000 nM

## Cn1c(=O)c(-c2ccc(-c3ccccc3)cc2)cc2cnc(Nc3ccccc3)nc21
[1]
  IC50: > 50000 nM
[2]
  IC50: > 50 µM
[3]
  IC50: > 50000 nM

## Cn1c(=O)c(-c2ccccc2)cc2cnc(Nc3ccncc3)nc21
[1]
  IC50: 320 nM
[2]
  IC50: 4.7 µM
[3]
  IC50: 470 nM

## Nc1ncc2cc(-c3c(Cl)cccc3Cl)c(=O)n(CC(=O)O)c2n1
[1]
  IC50: > 50000 nM
[2]
  IC50: 7.9 µM
[3]
  IC50: > 50000 nM

## CNc1ncc2cc(-c3ccsc3)c(=O)n(C)c2n1
[1]
  IC50: > 50000 nM
[2]
  IC50: > 50 µM
[3]
  IC50: > 50000 nM

## Nc1ncc2cc(-c3c(Cl)cccc3Cl)c(=O)n(CCCO)c2n1
[1]
  IC50: 1100 nM
[2]
  IC50: 0.37 µM
[3]
  IC50: 180 nM

## Cn1c(=O)c(-c2c(Cl)cccc2Cl)cc2cnc(N)nc21
[1]
  IC50: 3800 nM
[2]
  IC50: 1.3 µM
[3]
  IC50: 260 nM

## CN(C)CCCn1c(=O)c(-c2c(Cl)cccc2Cl)cc2cnc(N)nc21
[1]
  IC50: 1800 nM
[2]
  IC50: 0.88 µM
[3]
  IC50: 50 nM

## Cn1c(=O)c(-c2ccsc2)cc2cnc(Nc3ccccc3)nc21
[1]
  IC50: 800 nM
[2]
  IC50: > 50 µM
[3]
  IC50: 8100 nM
